Assay results reported in ChEMBL document CHEMBL4828745, “Discovery and Structure-Activity Relationships of Quinazolinone-2-carboxamide Derivatives as Novel Orally Efficacious Antimalarials” (J Med Chem, 2021).

Experiments:
[1] = Kinetic solubility of the compound in pH 6.5 phosphate buffer by nephelometry; format: physicochemical; conditions: read-out: Kinetic_solubility
Method in brief: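 DMSO stock spiked into pH 6.5 phosphate buffer (1% DMSO final). After 30 min, solubility range estimated by nephelometry.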

Plasmodium falciparum [2] = assay: Antimalarial activity against Plasmodium falciparum NF54 assessed as inhibition of parasite growth incubated for 72 hrs by [3H]hypoxanthine incorporation assay based liquid scintillation counting method
[3] = Intrinsic clearance in rat liver microsomes at […] by LC-MS/MS analysis; format: ADME, Microsome
Method in brief: (§1)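 Liver microsomes (human, mouse or rat) at 0.4 mg/mL protein, 37 °C, with an NADPH-regenerating system. Compound at 0.25 or 0.5 μM. Acetonitrile/diazepam quench, LC-MS quantitation. CLint from the first-order degradation rate constant.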

Plasmodium falciparum [4] = assay: Antiplasmodial activity against liver stage Plasmodium falciparum NF54 sporozoites infected in human hepatocytes assessed as parasite killing measured after 96 hrs by schizont assay; format: functional, organism-based; conditions: NF54, 96 h
CYP1A2 = target: T1, CYP1A2 (Homo sapiens, UniProt P05177); assay: Inhibition of CYP1A2 (unknown origin) at 10 uM by UPLC-MS analysis relative to control; format: ADME
T1 sequence (P05177 whole entry): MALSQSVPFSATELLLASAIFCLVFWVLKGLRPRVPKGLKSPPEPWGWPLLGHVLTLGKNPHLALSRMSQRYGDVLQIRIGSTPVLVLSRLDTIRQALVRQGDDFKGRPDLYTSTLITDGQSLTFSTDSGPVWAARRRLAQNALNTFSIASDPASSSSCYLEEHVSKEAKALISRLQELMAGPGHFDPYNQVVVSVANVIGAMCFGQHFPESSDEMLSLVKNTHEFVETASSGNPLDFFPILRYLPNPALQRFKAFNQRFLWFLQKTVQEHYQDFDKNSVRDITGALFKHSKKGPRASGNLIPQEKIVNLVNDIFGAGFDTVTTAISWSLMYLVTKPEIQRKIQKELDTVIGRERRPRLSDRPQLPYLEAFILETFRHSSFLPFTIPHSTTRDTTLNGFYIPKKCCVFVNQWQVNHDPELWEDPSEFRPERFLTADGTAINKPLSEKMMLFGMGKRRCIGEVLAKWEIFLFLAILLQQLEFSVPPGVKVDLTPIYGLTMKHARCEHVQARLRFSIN
Method in brief: (§2)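 Human liver microsomes, using a substrate-specific metabolite approach. Test compound at 1 and 10 μM. Reference inhibitors: furafylline (1A2), sulfaphenazole (2C9), quinidine (2D6), ketoconazole (3A4). Specific metabolites quantified by UPLC-MS. Percent inhibition relative to incubation without inhibitor.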

Plasmodium falciparum [5] = assay: Antimalarial activity against Plasmodium falciparum Dd2 ELQ-300 mutant harbouring Pf-cytB assessed as inhibition of parasite growth incubated for […] by [3H]hypoxanthine incorporation assay based liquid scintillation counting method; format: functional, organism-based
Method in brief: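 Genetically engineered P. falciparum lines carried mutations introduced into the Dd2 wild-type strain, which was tested alongside them. Growth inhibition was read by [3H]hypoxanthine incorporation over 72 h. IC50 is the mean of two independent biological replicates. Chloroquine and artesunate served as controls.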

[6] = Intrinsic clearance in human liver microsomes at […] by LC-MS/MS analysis; format: ADME, Microsome; method in brief: as §1
Hepatocyte = assay: Cytotoxicity against human hepatocyte measured after 96 hrs; format: cell-based; conditions: hepatocytes
Plasmodium falciparum [7] = assay: Antimalarial activity against Plasmodium falciparum 3D70087/N9 infected in humanized NODscidlL2Rgamma null mouse model assessed as reduction in parasitemia at 100 mg/kg, po for 4 consecutive days measured after 7 days of post infection relative to control; format: functional; conditions: 3D70087/N9, po, 96 h, time 4 day
Method in brief: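 P. falciparum humanized SCID mouse model. Monosodium tetrahydrate salt given orally at 50 or 100 mg/kg on 4 consecutive days, n = 2 mice per group. Parasitemia read at day 7 post infection versus untreated controls.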

[8] = Intrinsic clearance in human hepatocytes measured per 10^6 cells at 0.25 uM by LC-MS analysis; format: ADME, cell-based, Hepatocyte; conditions: read-out: CLH
Method in brief: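 Compound at 0.25 μM incubated with cryopreserved human or rat hepatocytes (1×10^6 cells/mL) in Krebs–Henseleit buffer at 37 °C. Quenched with acetonitrile containing diazepam. LC-MS quantitation. CLint from the first-order degradation rate constant.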

CYP2D6 = CYP2D6 (Homo sapiens, UniProt P10635); assay: Inhibition of CYP2D6 (unknown origin) at 10 uM by UPLC-MS analysis relative to control; format: ADME; method in brief: as §2
Plasmodium falciparum [9] = assay: Antiplasmodial activity against Plasmodium falciparum 3D7 infected in human erythrocyte assessed as intraerythrocytic growth inhibition incubated for 72 hrs by DAPI-staining based imaging analysis; format: functional, organism-based; conditions: 3D7, 72 h
Method in brief: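 P. falciparum 3D7 cultured in RPMI1640 with hypoxanthine, HEPES, 2.5 mg/mL AlbuMAX II and 5% human serum. Sorbitol-synchronized rings exposed 72 h at 37 °C under 5% CO2/5% O2, then DAPI-stained with saponin/Triton X-100 for 8 h in the dark. High-content imaging with spot detection. Duplicate points. Reference antimalarials run in each assay.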

[10] = Fraction unbound in human plasma; format: ADME, cell-free
Method in brief: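 Human plasma protein binding measured by rapid equilibrium dialysis.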

Chain of CYP2D6 (P10635 whole entry): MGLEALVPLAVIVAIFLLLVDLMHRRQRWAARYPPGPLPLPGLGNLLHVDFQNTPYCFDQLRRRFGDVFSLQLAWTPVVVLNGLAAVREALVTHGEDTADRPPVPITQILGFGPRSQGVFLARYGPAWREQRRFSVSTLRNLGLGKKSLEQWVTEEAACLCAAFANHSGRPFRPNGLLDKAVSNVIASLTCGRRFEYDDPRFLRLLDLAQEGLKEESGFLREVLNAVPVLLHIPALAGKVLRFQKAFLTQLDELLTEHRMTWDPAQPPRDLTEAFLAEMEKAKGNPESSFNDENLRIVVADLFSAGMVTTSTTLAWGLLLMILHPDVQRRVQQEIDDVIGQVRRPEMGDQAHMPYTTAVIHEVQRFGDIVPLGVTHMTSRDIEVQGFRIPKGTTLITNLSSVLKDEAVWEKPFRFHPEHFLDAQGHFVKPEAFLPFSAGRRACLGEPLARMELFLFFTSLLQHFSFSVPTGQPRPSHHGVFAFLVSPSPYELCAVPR

**Q.** With `CCc1cccc(CNC(=O)c2nc3cccc(COCc4ccc(C(=O)O)cc4)c3c(=O)[nH]2)c1` as the molecule, how does the solubility kinetic [1] read?
**A.** Its solubility kinetic is < 1.6 µg/mL.

**Q.** And the IC50 (Plasmodium falciparum [2])?
**A.** Its IC50 is 60 nM.

**Q.** And the CLH [3]?
**A.** The CLH was 36 uL/ml.millig.

**Q.** And the IC50 (Plasmodium falciparum [4])?
**A.** The IC50 was 75 nM.

**Q.** What about the inhibition at 10 µM (CYP1A2) of the same molecule?
**A.** The inhibition at 10 µM was < 10%.

**Q.** And the IC50 (Plasmodium falciparum [5])?
**A.** Its IC50 is 20 nM.

**Q.** And the CLH [6]?
**A.** Its CLH is 35 uL/ml.millig.

**Q.** What about the Activity (Hepatocyte) of the same molecule?
**A.** Its Activity is “Non-Toxic”.

**Q.** What about the inhibition in vivo at 100 mg/kg (Plasmodium falciparum [7]) of the same molecule?
**A.** Its inhibition in vivo at 100 mg/kg is 89%.

**Q.** What about the hepatocyte CLint at 0.25 µM [8] of the same molecule?
**A.** The hepatocyte CLint at 0.25 µM was 15 µL/min/1e6 cells.

**Q.** What about the inhibition at 10 µM (CYP2D6) of the same molecule?
**A.** Its inhibition at 10 µM is < 10%.

**Q.** What about the IC50 (Plasmodium falciparum [9]) of the same molecule?
**A.** The IC50 was 25 nM.

**Q.** What about the Fu [10] of the same molecule?
**A.** Its Fu is 0.2%.
